Legend:
[1] = system: Mus musculus; assay: Percentage increase in life span of L1210 leukemia implanted mice at a dose of 200 mg/kg; assay type: functional
In short: (§1)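 Female CD2F1 mice, 10–12 weeks old, inoculated ip on day 0 with 10⁵ L1210 leukemia cells. Test agent dissolved in sterile saline immediately before use and given as a single ip dose on day 1 at 0.01 mL/g body weight. Groups of 6–8 treated and 18–24 control mice, following NCI screening protocol. Read-out is % increase in life span, with survivors noted at day 60.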

[2] = system: Mus musculus; assay: Percentage increase in life span of L1210 leukemia implanted mice at a dose of 100 mg/kg; assay type: functional; in short: as §1
[3] = system: Mus musculus; assay: Percentage increase in life span of L1210 leukemia implanted mice at a dose of 15-60 mg/kg; assay type: functional; in short: as §1
[4] = system: Mus musculus; assay: Percentage increase in life span of L1210 leukemia implanted mice at a dose of 30-180 mg/kg; value range is 0-12; assay type: functional; in short: as §1
[5] = system: Mus musculus; assay: Percentage increase in life span of L1210 leukemia implanted mice at a dose of 30-180 mg/kg; assay type: functional; in short: as §1
[6] = species on record: Mus musculus; assay: Effective dose that causes 50% increase in life span of mice; assay type: functional
In short: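 In L1210-bearing mice, ip dosing was run on day 1 across 4–6 dose levels giving 15–100% ILS, with six mice per dose. ED50 (dose giving 50% ILS) was obtained per experiment by linear regression of dose against %ILS. Values are reported as mean ± SD over the number of experiments.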

[7] = system: Mus musculus; assay: Percentage increase in life span of L1210 leukemia implanted mice at a dose of 300 mg/kg; assay type: functional; in short: as §1
[8] = system: Mus musculus; assay: Percentage increase in life span of L1210 leukemia implanted mice at a dose of 400 mg/kg; assay type: functional; in short: as §1
[9] = system: Mus musculus; assay: Percentage increase in life span of L1210 leukemia implanted mice at a dose of 60 mg/kg; assay type: functional; in short: as §1
[10] = system: Mus musculus; assay: Percentage increase in life span of L1210 leukemia implanted mice at a dose of 80 mg/kg; assay type: functional; in short: as §1
[11] = system: Mus musculus; assay: Percentage increase in life span of L1210 leukemia implanted mice at a dose of […] 50 mg/kg; assay type: functional; in short: as §1
[12] = system: Mus musculus; assay: Percentage increase in life span of L1210 leukemia implanted mice at a dose of 150 mg/kg; assay type: functional; in short: as §1
[13] = Lethal dose to kill 50% of the mice after single ip injection to healthy female CD2F1 mice; assay type: toxicity, organism-based; conditions: CD2F1, mouse, in vivo
In short: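 Healthy female CD2F1 mice received a single ip injection at 5–6 dose levels spanning 0–100% mortality, with 10 or 15 animals per group. Deaths were followed for 21 days. LD50 and 95% confidence limits were calculated by probit analysis.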

[14] = system: Mus musculus; assay: Percentage increase in life span of L1210 leukemia implanted mice at a dose of 180 mg/kg; assay type: functional; in short: as §1
[15] = system: Mus musculus; assay: Percentage increase in life span of L1210 leukemia implanted mice at a dose of 500 mg/kg; assay type: functional; in short: as §1
[16] = system: Mus musculus; assay: Percentage increase in life span of L1210 leukemia implanted mice at a dose of 600 mg/kg; assay type: functional; in short: as §1
[17] = system: Mus musculus; assay: Percentage increase in life span of L1210 leukemia implanted mice at a dose of 120 mg/kg; assay type: functional; in short: as §1

Compound | ILS at 200 mg/kg [1] | ILS at 100 mg/kg [2] | ED50 [6] | ILS at 300 mg/kg [7] | ILS at 400 mg/kg [8] | ILS at 150 mg/kg [12] | LD50 [13] | ILS at 120 mg/kg [17] | also measured
O=P1(NCCF)OCCCN1CCCl (stereo not given) | -40% | -40% |  |  |  |  |  |  | ILS [3]: 10%
CCOP(=O)(OCC)OCCNP1(=O)OCCCN1CCCl (stereo not given) |  |  |  |  |  |  |  |  | ILS [4]: 0%
CC(=O)OCCNP1(=O)OCCCN1CCCl (stereo not given) |  |  |  |  |  |  |  |  | ILS [5]: 13%
O=P1(NCCBr)OCCCN1CCCl (stereo not given) | > 550% | > 430% | 36.2 mg/kg | > 550% | 500% | > 550% | 470 mg/kg |  | ILS at 60 mg/kg [9]: 88%; ILS at 80 mg/kg [10]: 110%; ILS at 50 mg/kg [11]: 74%
Cc1ccc(S(=O)(=O)OCCNP2(=O)OCCCN2CCCl)cc1 (stereo not given) |  |  |  |  |  |  |  |  | ILS [5]: 13%
O=P1(NCCCl)OCCCN1CCCl (stereo not given) [IFOSFAMIDE] | > 350% |  | 88.6 mg/kg | > 400% | > 500% | 123% | 679 mg/kg | 74% | ILS at 180 mg/kg [14]: > 250%; ILS at 500 mg/kg [15]: > 500%; ILS at 600 mg/kg [16]: > 480%
O=[P@]1(NCCBr)OCCCN1CCCl | > 550% |  | 66.2 mg/kg | > 550% | > 550% | > 500% | 541 mg/kg | 114% | ILS at 500 mg/kg [15]: 206%
O=[P@@]1(NCCBr)OCCCN1CCCl | > 550% | > 550% | 27.7 mg/kg | > 350% | 62% | > 550% | 368 mg/kg |  | ILS at 60 mg/kg [9]: 140%
O=P(OCCNP1(=O)OCCCN1CCCl)(OCc1ccccc1)OCc1ccccc1 (stereo not given) |  |  |  |  |  |  |  |  | ILS [4]: 0%
O=P1(N(CCCl)CCCl)NCCCO1 (stereo not given) [CYCLOPHOSPHAMIDE ANHYDROUS] | > 550% |  | 90.6 mg/kg | > 550% | > 425% | 89% | 445 mg/kg | 86% | 

Source: ChEMBL document CHEMBL1123954, “Synthesis and antitumor activity of analogues of ifosfamide modified in the N-(2-chloroethyl) group” (J Med Chem, 1988)
